Test results published in ChEMBL document CHEMBL1671691 (Antimicrob Agents Chemother, 2010).

How the values were obtained:
[1] = system: Influenza A virus; assay: Antiviral activity against oseltamivir-susceptible zanamivir-, adamantane-resistant Influenza A virus (A/Texas/12/2007 (clone)(H3N2)) harboring neuraminidase E119I mutant and harboring M2 S31N mutant infected in MDCK cells assessed as inhibition of viral replication after 3 days by microscopic analysis using crystal violet stain; format: functional, organism-based, Influenza A virus (A/Texas/12/2007(H3N2))
[2] = system: Influenza B virus; assay: Antiviral activity against oseltamivir-susceptible zanamivir-, adamantane-resistant Influenza B virus B/Memphis/20/1996 harboring neuraminidase R152K mutant infected in MDCK cells assessed as inhibition of viral replication after 3 days by microscopic analysis using crystal violet stain; format: functional, cell-based, B/Memphis/20/96
[3] = system: Influenza A virus; assay: Antiviral activity against adamantane-resistant zanamivir-,oseltamivir-susceptible Influenza A virus (A/Washington/01/2007(H3N2)) harboring M2 S31N mutant infected in MDCK cells assessed as inhibition of viral replication after 3 days by microscopic analysis using crystal violet stain; format: functional, organism-based
Outline: (§1)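 Confluent MDCK-ATCC monolayers infected with virus diluted to give 15–45 plaques/well. Adsorption 1 h at 37°C without drug, then washed. Overlaid with 0.8% agarose in MEM containing drug plus TPCK-trypsin: 3 μg/ml for seasonal viruses, 2 μg/ml for 2009 A(H1N1). Incubated 3 days at 37°C, 5% CO2. Ethanol-fixed, crystal violet-stained, plaques counted. EC50 by curve fit; duplicates on three occasions, mean ± SD.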

[4] = system: Influenza A virus; assay: Antiviral activity against adamantane-resistant zanamivir-,oseltamivir-susceptible Influenza A virus (A/Florida/01/2009(H3N2)) harboring M2 S31N mutant infected in MDCK cells assessed as inhibition of viral replication after 3 days by microscopic analysis using crystal violet stain; format: functional, organism-based; outline: as §1
[5] = system: Influenza B virus; assay: microbe, parasite or virus in culture; conditions: B/Memphis/20/96, MDCK, 72 h
[6] = system: Influenza A virus; assay: Antiviral activity against adamantane-, zanamivir-susceptible oseltamivir-resistant Influenza A virus (A/Georgia/20/2006(H1N1)) harboring neuraminidase H274Y mutant infected in MDCK cells assessed as inhibition of viral replication after 3 days by microscopic analysis using crystal violet stain; format: functional, organism-based; outline: as §1

With `NC(=O)c1ncn([C@@H]2O[C@H](CO)[C@@H](O)[C@H]2O)n1` [RIBAVIRIN] the EC50 [1] was 46.7 µM, the EC50 [2] was 25 µM and the EC50 [3] was 35.6 µM. For the same compound, the EC50 [4] was 20.9 µM, the EC50 [5] was 13.9 µM and the EC50 [6] was 19.7 µM.
